Experimental data gathered from unrelated publications.
Each line is one published result; the experiments were not run side by side.
Target: MAP/microtubule affinity-regulating kinase 3 (MARK3, Homo sapiens, UniProt P27448)

COc1cc(/C=C/C(=O)CC(=O)/C=C/c2ccc(O)c(OC)c2)ccc1O — activity vs control (enzyme activity; inhibitor; 1 µM): 90%
CSc1cccnc1N1CCN(Cc2nc3ccccc3[nH]2)CC1 — remaining binding (cell-free assay; competition with immobilised ligand; 1 µM): 98%
COc1cc2ncnc(Nc3ccc(Oc4ccccc4)cc3C)c2cc1OC — inhibition (enzyme activity; inhibitor; 1 µM): 8%
COc1ccc(COc2ccc(Cc3cnc(N)nc3N)cc2OC)cc1 — remaining signal (cell-free assay; 0.5 µM): 103%
Nc1c(C(=O)NCc2ccc(C(=O)NCCCC3CCCCC3)cc2)cnn1-c1ccccc1 — remaining binding (cell-free assay; competition with immobilised ligand; 0.1 µM): 78%
O=C(Nc1cccc(Nc2ncc(Br)c(NCCc3cnc[nH]3)n2)c1)N1CCCC1 — remaining activity (enzyme activity; inhibitor; radiometric; 1 µM): -1%
CS(=O)(=O)CCNCc1ccc(-c2ccc3ncnc(Nc4ccc(OCc5cccc(F)c5)c(Cl)c4)c3c2)o1 — remaining signal (cell-free assay; 0.5 µM): 95.9%
CN1CCc2cc(Nc3ncc(C4CC4)c(NCCCNC(=O)C4CCC4)n3)ccc2C1 — remaining activity (enzyme activity; inhibitor; radiometric; 1 µM): -4%
CCCS(=O)(=O)Nc1ccc(F)c(C(=O)c2c[nH]c3ncc(-c4ccc(Cl)cc4)cc23)c1F — inhibition (enzyme activity; inhibitor; 1 µM): < 10%
CS(=O)(=O)Nc1cccc(-c2csc(NC(=O)CSc3nc4nccnc4c(=O)n3CCc3ccccc3)n2)c1 — inhibition (enzyme activity; inhibitor; 10 µM): 1%
CC(=O)N1CCC(c2ccc(C(=O)NC(=N)N)cc2C(F)(F)F)CC1 — remaining binding (cell-free assay; competition with immobilised ligand; 1 µM): 88%
Cc1nn(CC(F)(F)F)cc1Nc1nccc(NCCc2cnc[nH]2)n1 — remaining activity (enzyme activity; inhibitor; radiometric; 1 µM): 126%
Cc1cc(NC(=O)c2cccc(S(F)(F)(F)(F)F)c2)cc(-n2ccn3nc(-c4cccnc4)cc23)c1 — remaining binding (cell-free assay; competition with immobilised ligand; 1 µM): 100%
O=C1NC(=O)c2cc(Nc3ccc(F)cc3)c(Nc3ccc(F)cc3)cc21 — remaining signal (cell-free assay; 0.5 µM): 90.8%
CCCCNc1ncc2c(-c3ccc(F)cc3)nn(C[C@H]3CC[C@H](N)CC3)c2n1 — inhibition (target engagement in cells; inhibitor; chemoproteomics; 20 mM): 33.9%
CN(C)CC#Cc1ccc(OCCCc2sc(N3CCc4cccc(C(=O)Nc5nc6ccccc6s5)c4C3)nc2C(=O)O)c(F)c1 — remaining binding (cell-free assay; competition with immobilised ligand; 1 µM): 38%
Cc1nn(CC(F)(F)F)cc1Nc1ncc(C2CC2)c(NCCc2c[nH]cn2)n1 — remaining activity (enzyme activity; inhibitor; radiometric; 1 µM): 96%
FC(F)(F)Oc1cccc(-c2cnc3ccc(-c4ccncc4)nn23)c1 — activity vs control (enzyme activity; inhibitor; radiometric; 1 µM): 91%
Cn1nc(C(F)(F)F)cc1-c1cnc(N2CCc3cc(S(=O)(=O)Nc4c(F)cc(Cl)cc4F)cc(N4CCCC4=O)c32)nc1 — remaining binding (binding; competition with immobilised ligand; 1 µM): 12%
CC/C(=N\NC(=O)NCc1cccc(O)c1)c1ccc(O)c(C)c1O — inhibition (enzyme activity; inhibitor; 0.1 µM): -16.8%
O=C(Nc1cnn(-c2csc(C(=O)NC3COC3)c2)c1)Nc1ccccc1Cl — remaining activity (enzyme activity; inhibitor; 5 µM): 98.2%
COc1cccc2c(NCc3ccccc3)nc(-n3c(N)nc4ccccc43)nc12 — inhibition (target engagement in cells; inhibitor; chemoproteomics; 20 mM): -1%
O=C(NCCCNc1nc(Nc2cccc(NC(=O)N3CCCC3)c2)ncc1I)c1cccs1 — remaining activity (enzyme activity; inhibitor; radiometric; 1 µM): -4%
Cc1cc(C)c(-n2ccn3nc(-c4cccnc4)cc23)cc1NC(=O)c1cc(C#N)cc(S(F)(F)(F)(F)F)c1 — remaining binding (cell-free assay; competition with immobilised ligand; 0.1 µM): 85.1%
NS(=O)(=O)c1ccc(CNc2nc(Nc3cccc(CN4CCOCC4)c3)ncc2C2CC2)cc1 — remaining activity (enzyme activity; inhibitor; radiometric; 1 µM): 109%
CNc1cccc2cc(C(=O)Nc3ccc(C(=O)O)cc3)c(=O)[nH]c12 — inhibition (enzyme activity; inhibitor; 10 µM): -10%
NS(=O)(=O)c1ccc(CNc2nc(Nc3cccc(NC(=O)N4CCCC4)c3)ncc2Br)cc1 — remaining activity (enzyme activity; inhibitor; radiometric; 1 µM): 63%
CN1CC(Oc2cnc(C#N)cc2-c2ccn3nc(NC(=O)C4CC4)cc3c2)C1 — inhibition (enzyme activity; inhibitor; 1 µM): 17%
NS(=O)(=O)c1ccc(CNc2ccnc(Nc3cccc(CN4CCOCC4)c3)n2)cc1 — remaining activity (enzyme activity; inhibitor; radiometric; 1 µM): 113%
C[C@H](NC(=O)c1cnc2n1[C@](C)(Cc1ccc(C#N)cc1)C(=O)N2c1cc(Cl)c(F)c(Cl)c1)C(=O)NC1(c2ccccn2)CC1 — remaining binding (cell-free assay; competition with immobilised ligand; 1 µM): 92%
